Measured values from ChEMBL document CHEMBL4354843, “Structure-Based Design of a Potent and Selective Covalent Inhibitor for SRC Kinase That Targets a P-Loop Cysteine” (J Med Chem, 2020).

Tests used:
[1] = system: Tyrosine-protein kinase ABL1 (Homo sapiens), P00519 [E255K]; assay: Binding affinity to human phosphorylated ABL1 E255K mutant (S229 to K512 residues) expressed in mammalian expression system assessed as residual binding level at 1 uM by Kinomescan method relative to control
In short: (§1)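 KinomeScan active site-directed competition binding panel (468 kinases), compound tested at 1 μM. Result expressed as remaining kinase signal versus DMSO control (percent of control).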

[2] = target: Serine/threonine-protein kinase B-raf (Homo sapiens) (UniProt P15056); assay: Binding affinity to wild-type human partial length BRAF (S429 to E741 residues) expressed in mammalian expression system assessed as residual binding level at 1 uM by Kinomescan method relative to control
[3] = target: Calcium/calmodulin-dependent protein kinase type II subunit beta (Homo sapiens) (UniProt Q13554); assay: Binding affinity to wild-type human partial length CAMK2B (M1 to Q380 residues) expressed in bacterial expression system assessed as residual binding level at 1 uM by Kinomescan method relative to control
[4] = target: Calcium/calmodulin-dependent protein kinase kinase 2 (Homo sapiens) (UniProt Q96RR4); assay: Binding affinity to wild-type human partial length CAMKK2 (D65 to V471 residues) expressed in bacterial expression system assessed as residual binding level at 1 uM by Kinomescan method relative to control
Calcium/calmodulin-dependent protein kinase kinase 2 (Homo sapiens), sequence (Q96RR4 2-588 limits assumed): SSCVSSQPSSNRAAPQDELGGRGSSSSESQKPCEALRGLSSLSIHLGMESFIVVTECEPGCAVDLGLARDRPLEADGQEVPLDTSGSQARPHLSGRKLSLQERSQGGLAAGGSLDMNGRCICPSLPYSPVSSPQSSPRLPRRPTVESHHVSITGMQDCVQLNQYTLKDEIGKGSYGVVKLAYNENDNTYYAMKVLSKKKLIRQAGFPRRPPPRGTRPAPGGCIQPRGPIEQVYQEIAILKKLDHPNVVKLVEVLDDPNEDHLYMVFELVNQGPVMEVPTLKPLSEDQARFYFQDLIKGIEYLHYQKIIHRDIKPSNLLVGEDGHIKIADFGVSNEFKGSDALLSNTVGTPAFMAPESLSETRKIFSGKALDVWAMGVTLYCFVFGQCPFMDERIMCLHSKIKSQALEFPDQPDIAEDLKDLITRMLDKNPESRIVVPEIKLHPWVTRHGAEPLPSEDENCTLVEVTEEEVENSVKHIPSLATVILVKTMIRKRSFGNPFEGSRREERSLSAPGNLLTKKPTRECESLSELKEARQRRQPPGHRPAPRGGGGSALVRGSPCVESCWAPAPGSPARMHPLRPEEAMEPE

[5] = target: Cyclin-dependent kinase 4 (Homo sapiens) (UniProt P11802); assay: Binding affinity to wild-type human full length CDK4 (M1 to E303 residues) expressed in mammalian expression system assessed as residual binding level at 1 uM by Kinomescan method relative to control
Cyclin-dependent kinase 4 (Homo sapiens), sequence (P11802 whole entry, the tested form may be a part): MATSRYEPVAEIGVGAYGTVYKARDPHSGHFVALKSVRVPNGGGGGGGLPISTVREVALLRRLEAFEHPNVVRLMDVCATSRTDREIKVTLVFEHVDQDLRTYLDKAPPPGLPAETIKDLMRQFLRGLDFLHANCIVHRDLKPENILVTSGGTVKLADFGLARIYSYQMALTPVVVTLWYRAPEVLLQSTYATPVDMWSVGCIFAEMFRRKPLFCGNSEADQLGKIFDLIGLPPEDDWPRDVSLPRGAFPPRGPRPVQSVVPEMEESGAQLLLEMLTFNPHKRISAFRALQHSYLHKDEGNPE
In short: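 Active-site-directed KinomeScan competition binding panel covering 468 kinases, compound tested at 1 μM. Each readout is the kinase signal remaining with compound, expressed as a percentage of the DMSO control. […]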

[6] = target: Cyclin-dependent kinase-like 1 (Homo sapiens) (UniProt Q00532); assay: Binding affinity to wild-type human full length CDKL1 (M1 to I358 residues) expressed in mammalian expression system assessed as residual binding level at 1 uM by Kinomescan method relative to control
In short: (§2)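 KinomeScan, an active site-directed competition binding panel of 468 kinases. The test compound was at 1 μM. The readout is remaining kinase binding as a percentage of the DMSO control. Scores above 35% were treated as weak binding and not listed.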

[7] = target: Ephrin type-A receptor 8 (Homo sapiens) (UniProt P29322); assay: Binding affinity to wild-type human partial length EPHA8 (Q608 to C920 residues) expressed in bacterial expression system assessed as residual binding level at 1 uM by Kinomescan method relative to control
In short: (§3)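 Active-site-directed competition binding panel of 468 kinases (KinomeScan), compound at 1 μM. The read-out is kinase remaining bound, given as a percentage of the DMSO control. […]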

[8] = target: Rhodopsin kinase GRK1 (Homo sapiens) (UniProt Q15835); assay: Binding affinity to wild-type human full length GRK1 (M1 to S563 residues) expressed in mammalian expression system assessed as residual binding level at 1 uM by Kinomescan method relative to control; in short: as §2
[9] = target: Tyrosine-protein kinase JAK3 (Homo sapiens) (UniProt P52333); assay: Binding affinity to wild-type human partial length JAK3 JH1 catalytic domain (I781 to S1124 residues) expressed in mammalian expression system assessed as residual binding level at 1 uM by Kinomescan method relative to control; in short: as §3
[10] = system: Mast/stem cell growth factor receptor Kit (Homo sapiens), P10721 [L576P]; assay: Binding affinity to human partial length KIT L576P mutant (Y545 to D952 residues) expressed in bacterial expression system assessed as residual binding level at 1 uM by Kinomescan method relative to control; in short: as §1
[11] = system: Leucine-rich repeat serine/threonine-protein kinase 2 (Homo sapiens), Q5S007 [G2019S]; assay: Binding affinity to human partial length LRRK2 G2019S mutant (H970 to E2527 residues) expressed in mammalian expression system assessed as residual binding level at 1 uM by Kinomescan method relative to control; in short: as §1
[12] = target: Serine/threonine-protein kinase mTOR (Homo sapiens) (UniProt P42345); assay: Binding affinity to wild-type human partial length MTOR (L1382 to W2549 residues) expressed in mammalian expression system assessed as residual binding level at 1 uM by Kinomescan method relative to control; in short: as §3
[13] = target: Myosin light chain kinase 2, skeletal/cardiac muscle (Homo sapiens) (UniProt Q9H1R3); assay: Binding affinity to wild-type human partial length MYLK2 (D258 to K570 residues) expressed in bacterial expression system assessed as residual binding level at 1 uM by Kinomescan method relative to control
Myosin light chain kinase 2, skeletal/cardiac muscle (Homo sapiens), sequence (Q9H1R3 whole entry, the tested form may be a part): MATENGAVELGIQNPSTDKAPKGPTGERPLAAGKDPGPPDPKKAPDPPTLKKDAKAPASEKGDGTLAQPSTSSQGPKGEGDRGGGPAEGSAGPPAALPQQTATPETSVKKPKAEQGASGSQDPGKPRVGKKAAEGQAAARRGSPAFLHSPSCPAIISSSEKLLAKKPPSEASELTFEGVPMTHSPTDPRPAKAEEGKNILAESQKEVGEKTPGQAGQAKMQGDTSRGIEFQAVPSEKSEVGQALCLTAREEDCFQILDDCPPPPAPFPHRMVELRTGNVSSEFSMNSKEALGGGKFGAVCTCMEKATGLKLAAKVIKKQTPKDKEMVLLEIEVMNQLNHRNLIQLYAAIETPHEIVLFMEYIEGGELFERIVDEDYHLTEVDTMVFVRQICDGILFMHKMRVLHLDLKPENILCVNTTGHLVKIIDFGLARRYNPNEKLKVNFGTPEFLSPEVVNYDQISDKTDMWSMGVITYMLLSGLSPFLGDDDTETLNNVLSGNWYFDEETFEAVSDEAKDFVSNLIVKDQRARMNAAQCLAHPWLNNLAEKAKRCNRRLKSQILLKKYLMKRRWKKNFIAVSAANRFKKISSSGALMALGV

[14] = target: Phosphatidylinositol 3-kinase C2 domain-containing subunit gamma (Homo sapiens) (UniProt O75747); assay: Binding affinity to wild-type human partial length PIK3C2G (M1 to I1446 residues) expressed in mammalian expression system assessed as residual binding level at 1 uM by Kinomescan method relative to control
[15] = target: Serine/threonine-protein kinase PLK1 (Homo sapiens) (UniProt P53350); assay: Binding affinity to wild-type human partial length PLK1 (A33 to F325 residues) expressed in mammalian expression system assessed as residual binding level at 1 uM by Kinomescan method relative to control
Serine/threonine-protein kinase PLK1 (Homo sapiens), sequence (P53350 whole entry, the tested form may be a part): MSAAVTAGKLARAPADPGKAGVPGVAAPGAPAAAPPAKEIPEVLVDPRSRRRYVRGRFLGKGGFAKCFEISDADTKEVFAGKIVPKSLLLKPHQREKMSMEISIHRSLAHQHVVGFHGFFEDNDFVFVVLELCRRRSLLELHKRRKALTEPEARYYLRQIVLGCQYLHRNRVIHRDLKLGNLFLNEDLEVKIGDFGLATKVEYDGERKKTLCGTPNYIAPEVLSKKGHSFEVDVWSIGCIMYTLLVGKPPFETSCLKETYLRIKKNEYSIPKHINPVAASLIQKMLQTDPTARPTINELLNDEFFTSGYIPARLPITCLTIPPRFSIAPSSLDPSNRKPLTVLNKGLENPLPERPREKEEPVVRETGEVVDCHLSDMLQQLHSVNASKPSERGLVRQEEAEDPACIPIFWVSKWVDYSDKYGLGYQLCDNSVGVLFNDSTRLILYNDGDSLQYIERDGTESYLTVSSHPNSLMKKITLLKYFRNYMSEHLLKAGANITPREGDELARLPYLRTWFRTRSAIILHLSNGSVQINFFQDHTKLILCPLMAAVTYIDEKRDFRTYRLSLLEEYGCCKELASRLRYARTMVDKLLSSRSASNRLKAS

[16] = target: Ribosomal protein S6 kinase alpha-4 (Homo sapiens) (UniProt O75676); assay: Binding affinity to wild-type human partial length N-terminal RPS6KA4 kinase domain 1 expressed in bacterial expression system assessed as residual binding level at 1 uM by Kinomescan method relative to control
Ribosomal protein S6 kinase alpha-4 (Homo sapiens), sequence (O75676 whole entry, looked up, the tested form may be a part): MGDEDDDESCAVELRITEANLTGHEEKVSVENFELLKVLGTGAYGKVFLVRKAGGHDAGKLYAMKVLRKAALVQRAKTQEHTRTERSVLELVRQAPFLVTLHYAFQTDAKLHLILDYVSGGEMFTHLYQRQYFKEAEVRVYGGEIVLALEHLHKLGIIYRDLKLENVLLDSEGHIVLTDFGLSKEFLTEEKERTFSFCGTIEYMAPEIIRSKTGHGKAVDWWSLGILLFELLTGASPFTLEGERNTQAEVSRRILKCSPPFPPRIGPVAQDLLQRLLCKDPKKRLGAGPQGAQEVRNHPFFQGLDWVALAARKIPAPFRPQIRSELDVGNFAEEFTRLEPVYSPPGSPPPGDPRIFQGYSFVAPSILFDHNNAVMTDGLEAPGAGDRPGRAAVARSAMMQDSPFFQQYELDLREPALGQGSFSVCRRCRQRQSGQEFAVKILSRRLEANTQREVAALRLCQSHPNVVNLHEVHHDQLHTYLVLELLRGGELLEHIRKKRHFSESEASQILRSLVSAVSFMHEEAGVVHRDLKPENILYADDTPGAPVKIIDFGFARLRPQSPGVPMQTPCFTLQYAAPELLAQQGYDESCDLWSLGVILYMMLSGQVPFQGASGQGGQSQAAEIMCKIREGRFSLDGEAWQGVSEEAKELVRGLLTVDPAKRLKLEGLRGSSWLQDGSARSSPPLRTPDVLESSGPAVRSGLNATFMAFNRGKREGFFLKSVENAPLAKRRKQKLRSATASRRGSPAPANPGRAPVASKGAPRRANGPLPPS

[17] = target: Ribosomal protein S6 kinase alpha-2 (Homo sapiens) (UniProt Q15349); assay: Binding affinity to wild-type human partial length N- terminal RSK3 kinase domain 1 (M1 to Q385 residues) expressed in bacterial expression system assessed as residual binding level at 1 uM by Kinomescan method relative to control
Ribosomal protein S6 kinase alpha-2 (Homo sapiens), sequence (Q15349 whole entry, the tested form may be a part): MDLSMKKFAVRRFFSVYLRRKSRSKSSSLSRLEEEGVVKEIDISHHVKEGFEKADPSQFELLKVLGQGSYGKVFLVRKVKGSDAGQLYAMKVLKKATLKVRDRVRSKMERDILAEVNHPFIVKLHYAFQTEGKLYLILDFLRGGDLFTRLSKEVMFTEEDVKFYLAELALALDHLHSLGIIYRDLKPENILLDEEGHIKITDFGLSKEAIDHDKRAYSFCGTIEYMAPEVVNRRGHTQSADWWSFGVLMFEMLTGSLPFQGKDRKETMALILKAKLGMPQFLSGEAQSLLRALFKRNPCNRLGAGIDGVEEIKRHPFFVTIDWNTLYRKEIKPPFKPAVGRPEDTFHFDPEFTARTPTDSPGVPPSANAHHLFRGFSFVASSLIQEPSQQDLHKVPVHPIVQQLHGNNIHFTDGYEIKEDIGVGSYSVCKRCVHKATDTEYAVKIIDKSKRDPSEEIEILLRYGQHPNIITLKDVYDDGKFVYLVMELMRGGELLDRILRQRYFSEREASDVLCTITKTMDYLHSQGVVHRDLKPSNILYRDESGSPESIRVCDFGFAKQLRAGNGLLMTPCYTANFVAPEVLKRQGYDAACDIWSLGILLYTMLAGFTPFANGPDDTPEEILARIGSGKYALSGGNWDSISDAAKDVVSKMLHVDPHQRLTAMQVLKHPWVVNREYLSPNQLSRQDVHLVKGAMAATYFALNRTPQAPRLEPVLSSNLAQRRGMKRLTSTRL

[18] = target: Ribosomal protein S6 kinase beta-1 (Homo sapiens) (UniProt P23443); assay: Binding affinity to wild-type human partial length S6K1 (M1 to S421 residues) expressed in mammalian expression system assessed as residual binding level at 1 uM by Kinomescan method relative to control
[19] = target: NT-3 growth factor receptor (Homo sapiens) (UniProt Q16288); assay: Binding affinity to wild-type human partial length TRKC (Q531 to G825 residues) expressed in mammalian expression system assessed as residual binding level at 1 uM by Kinomescan method relative to control
[20] = target: Testis-specific serine/threonine-protein kinase 3 (Homo sapiens) (UniProt Q96PN8); assay: Binding affinity to wild-type human full length TSSK3 (M1 to T268 residues) expressed in mammalian expression system assessed as residual binding level at 1 uM by Kinomescan method relative to control; in short: as §2
Testis-specific serine/threonine-protein kinase 3 (Homo sapiens), sequence (Q96PN8 whole entry, the tested form may be a part): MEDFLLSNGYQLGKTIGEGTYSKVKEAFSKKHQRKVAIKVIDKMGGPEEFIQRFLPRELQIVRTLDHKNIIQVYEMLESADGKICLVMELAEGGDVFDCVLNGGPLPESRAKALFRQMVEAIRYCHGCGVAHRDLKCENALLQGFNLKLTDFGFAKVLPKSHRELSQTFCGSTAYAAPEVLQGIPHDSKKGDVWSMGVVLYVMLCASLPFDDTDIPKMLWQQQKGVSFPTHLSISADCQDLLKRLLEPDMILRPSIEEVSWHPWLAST

[21] = target: Mitogen-activated protein kinase kinase kinase 12 (DLK) (Homo sapiens) (UniProt Q12852); assay: Binding affinity to wild-type human full length DLK (M1 to P859 residues) expressed in mammalian expression system assessed as residual binding level at 1 uM by Kinomescan method relative to control
Mitogen-activated protein kinase kinase kinase 12 (DLK) (Homo sapiens), sequence (Q12852 whole entry, looked up, the tested form may be a part): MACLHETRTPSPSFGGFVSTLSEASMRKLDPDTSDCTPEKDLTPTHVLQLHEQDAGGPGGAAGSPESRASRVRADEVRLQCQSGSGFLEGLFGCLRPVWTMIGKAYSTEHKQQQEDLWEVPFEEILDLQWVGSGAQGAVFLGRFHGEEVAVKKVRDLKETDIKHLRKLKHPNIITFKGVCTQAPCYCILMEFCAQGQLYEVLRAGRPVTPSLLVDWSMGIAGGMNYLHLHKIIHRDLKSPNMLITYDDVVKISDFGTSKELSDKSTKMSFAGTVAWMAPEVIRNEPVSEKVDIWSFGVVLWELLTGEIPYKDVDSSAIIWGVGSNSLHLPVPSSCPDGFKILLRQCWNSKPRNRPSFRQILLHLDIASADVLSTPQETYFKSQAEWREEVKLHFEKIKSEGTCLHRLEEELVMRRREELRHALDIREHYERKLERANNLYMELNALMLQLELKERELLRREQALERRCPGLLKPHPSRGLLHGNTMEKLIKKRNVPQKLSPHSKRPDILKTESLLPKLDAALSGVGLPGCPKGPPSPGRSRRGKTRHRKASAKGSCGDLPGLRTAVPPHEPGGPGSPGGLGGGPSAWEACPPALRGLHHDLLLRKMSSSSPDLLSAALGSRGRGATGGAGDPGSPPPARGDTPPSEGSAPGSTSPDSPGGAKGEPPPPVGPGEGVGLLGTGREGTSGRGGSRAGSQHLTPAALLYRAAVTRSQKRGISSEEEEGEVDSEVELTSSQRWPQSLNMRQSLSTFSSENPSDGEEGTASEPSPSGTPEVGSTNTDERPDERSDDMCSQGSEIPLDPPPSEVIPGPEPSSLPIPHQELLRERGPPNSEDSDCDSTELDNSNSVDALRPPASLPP

C=CC(=O)Nc1ccccc1Nc1nc(Nc2ccc(N3CCN(C)CC3)cc2)ncc1C(=O)Nc1c(C)cccc1Cl
Activity [1]: 0.15% | Activity [2]: 100% | Activity [3]: 100% | Activity [4]: 100% | Activity [5]: 97% | Activity [6]: 72% | Activity [7]: 1% | Activity [8]: 69% | Activity [9]: 88% | Activity [10]: 65% | Activity [11]: 100% | Activity [12]: 98% | Activity [13]: 100% | Activity [14]: 100% | Activity [15]: 100% | Activity [16]: 100% | Activity [17]: 100% | Activity [18]: 95% | Activity [19]: 100% | Activity [20]: 90% | Activity [21]: 97%
